Columns and labels:
MOLT-4 [1] = assay: Cytotoxicity against human MOLT-4 cells assessed as maximum inhibition of cell viability upto 198 uM incubated for 72 hrs by MTS assay relative to control; assay type: functional; conditions: up to 198 µM
Procedure, shortened: (§1)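 Cells seeded at 0.5 to 100 × 10^3 per well the day before drug addition, then exposed to compound for 72 h. MTS added afterwards, with a further 4 h at 37 °C, and absorbance read. Tested in duplicate at 9 serial 3.16-fold dilutions, top concentration 198 μM. MI% is the maximum inhibition of viability across the tested range.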

[2] = Cytotoxicity against human ACHN-luc2 cells assessed as maximum inhibition of cell viability upto 198 uM incubated for 72 hrs by MTS assay relative to control; assay type: functional; conditions: up to 198 µM; procedure, shortened: as §1
PANC-1 [3] = assay: Cytotoxicity against human PANC-1 cells assessed as maximum inhibition of cell viability upto 198 uM incubated for 72 hrs by MTS assay relative to control; assay type: functional; conditions: up to 198 µM; procedure, shortened: as §1
PANC-1 [4] = assay: Cytotoxicity against human PANC-1 cells assessed as inhibition of cell viability incubated for 72 hrs by MTS assay; assay type: functional, cell-based; conditions: PANC-1, 72 h
Procedure, shortened: (§2)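 Cells seeded at 0.5 to 100 × 10^3 per well the day before treatment, then exposed for 72 h to 9 serial concentrations (3.16-fold dilutions, top 198 μM), in duplicate. MTS added for a final 4 h at 37 °C and absorbance read. IC50 is the concentration giving 50% loss of viability. MI% is the maximum inhibition over the tested range.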

SK-MES-1 [5] = assay: Cytotoxicity against human SK-MES-1 cells assessed as inhibition of cell viability incubated for 72 hrs by MTS assay; assay type: functional, cell-based; conditions: SK-MES-1, 72 h; procedure, shortened: as §2
[6] = Cytotoxicity against human T24/83 cells assessed as maximum inhibition of cell viability upto 198 uM incubated for 72 hrs by MTS assay relative to control; assay type: functional; conditions: up to 198 µM; procedure, shortened: as §1
COLO 205 [7] = assay: Cytotoxicity against human COLO 205 cells assessed as maximum inhibition of cell viability upto 198 uM incubated for 72 hrs by MTS assay relative to control; assay type: functional; conditions: up to 198 µM; procedure, shortened: as §1
MIA PaCa-2 [8] = assay: Cytotoxicity against human MIA PaCa-2 cells assessed as maximum inhibition of cell viability upto 198 uM incubated for 72 hrs by MTS assay relative to control; assay type: functional; conditions: up to 198 µM; procedure, shortened: as §1
HepG2 [9] = assay: Cytotoxicity against human HepG2 cells assessed as inhibition of cell viability incubated for 72 hrs by MTS assay; assay type: functional, cell-based; conditions: HepG2, 72 h; procedure, shortened: as §2
PC-3 [10] = assay: Cytotoxicity against human PC-3 cells assessed as inhibition of cell viability incubated for 72 hrs by MTS assay; assay type: functional, cell-based; conditions: PC-3, 72 h; procedure, shortened: as §2
MCF7 = assay: Cytotoxicity against human MCF7 cells assessed as maximum inhibition of cell viability upto 198 uM incubated for 72 hrs by MTS assay relative to control; assay type: functional; conditions: up to 198 µM; procedure, shortened: as §1
HL-60 [11] = assay: Cytotoxicity against human HL-60 cells assessed as maximum inhibition of cell viability upto 198 uM incubated for 72 hrs by MTS assay relative to control; assay type: functional; conditions: up to 198 µM; procedure, shortened: as §1
PC-3 [12] = assay: Cytotoxicity against human PC-3 cells assessed as maximum inhibition of cell viability upto 198 uM incubated for 72 hrs by MTS assay relative to control; assay type: functional; conditions: up to 198 µM; procedure, shortened: as §1
[13] = Cytotoxicity against human T24/83 cells assessed as inhibition of cell viability incubated for 72 hrs by MTS assay; assay type: functional, cell-based; conditions: T24/83, 72 h; procedure, shortened: as §2
MDA-MB-231 = assay: Cytotoxicity against human MDA-MB-231 cells assessed as maximum inhibition of cell viability upto 198 uM incubated for 72 hrs by MTS assay relative to control; assay type: functional; conditions: up to 198 µM; procedure, shortened: as §1
RT112/84 [14] = assay: Cytotoxicity against human RT112/84 cells assessed as maximum inhibition of cell viability upto 198 uM incubated for 72 hrs by MTS assay relative to control; assay type: functional; conditions: up to 198 µM; procedure, shortened: as §1
SK-MES-1 [15] = assay: Cytotoxicity against human SK-MES-1 cells assessed as maximum inhibition of cell viability upto 198 uM incubated for 72 hrs by MTS assay relative to control; assay type: functional; conditions: up to 198 µM; procedure, shortened: as §1
HepG2 [16] = assay: Cytotoxicity against human HepG2 cells assessed as maximum inhibition of cell viability upto 198 uM incubated for 72 hrs by MTS assay relative to control; assay type: functional; conditions: up to 198 µM; procedure, shortened: as §1
[17] = Cytotoxicity against human ACHN-luc2 cells assessed as inhibition of cell viability incubated for 72 hrs by MTS assay; assay type: functional, cell-based; conditions: ACHN-luc2, 72 h; procedure, shortened: as §2
RL [18] = assay: Cytotoxicity against human RL cells assessed as maximum inhibition of cell viability upto 198 uM incubated for 72 hrs by MTS assay relative to control; assay type: functional; conditions: up to 198 µM; procedure, shortened: as §1
A498 [19] = assay: Cytotoxicity against human A498 cells assessed as inhibition of cell viability incubated for 72 hrs by MTS assay; assay type: functional, cell-based; conditions: A498, 72 h; procedure, shortened: as §2
CAKI-2 [20] = assay: Cytotoxicity against human CAKI-2 cells assessed as inhibition of cell viability incubated for 72 hrs by MTS assay; assay type: functional, cell-based; conditions: CAKI-2, 72 h; procedure, shortened: as §2
A2780 [21] = assay: Cytotoxicity against human A2780 cells assessed as inhibition of cell viability incubated for 72 hrs by MTS assay; assay type: functional, cell-based; conditions: A2780, 72 h; procedure, shortened: as §2
RPMI-8226 [22] = assay: Cytotoxicity against human RPMI-8226 cells assessed as maximum inhibition of cell viability upto 198 uM incubated for 72 hrs by MTS assay relative to control; assay type: functional; conditions: up to 198 µM; procedure, shortened: as §1
K562 [23] = assay: Cytotoxicity against human K562 cells assessed as maximum inhibition of cell viability upto 198 uM incubated for 72 hrs by MTS assay relative to control; assay type: functional; conditions: up to 198 µM; procedure, shortened: as §1
MIA PaCa-2 [24] = assay: Cytotoxicity against human MIA PaCa-2 cells assessed as inhibition of cell viability incubated for 72 hrs by MTS assay; assay type: functional, cell-based; conditions: MIA PaCa-2, 72 h; procedure, shortened: as §2
HL-60 [25] = assay: Cytotoxicity against human HL-60 cells assessed as inhibition of cell viability incubated for 72 hrs by MTS assay; assay type: functional, cell-based; conditions: HL-60, 72 h; procedure, shortened: as §2
BXPC-3 [26] = assay: Cytotoxicity against human BXPC-3 cells assessed as inhibition of cell viability incubated for 72 hrs by MTS assay; assay type: functional, cell-based; conditions: BXPC-3, 72 h; procedure, shortened: as §2
RPMI-8226 [27] = assay: Cytotoxicity against human RPMI-8226 cells assessed as inhibition of cell viability incubated for 72 hrs by MTS assay; assay type: functional, cell-based; conditions: RPMI-8226, 72 h; procedure, shortened: as §2
NCI-H1975 = assay: Cytotoxicity against human NCI-H1975 cells assessed as maximum inhibition of cell viability upto 198 uM incubated for 72 hrs by MTS assay relative to control; assay type: functional; conditions: up to 198 µM; procedure, shortened: as §1
5637 [28] = assay: Cytotoxicity against human 5637 cells assessed as inhibition of cell viability incubated for 72 hrs by MTS assay; assay type: functional, cell-based; conditions: Homo sapiens, 5637, 72 h; procedure, shortened: as §2
K562 [29] = assay: Cytotoxicity against human K562 cells assessed as inhibition of cell viability incubated for 72 hrs by MTS assay; assay type: functional, cell-based; conditions: K562, 72 h; procedure, shortened: as §2
BXPC-3 [30] = assay: Cytotoxicity against human BXPC-3 cells assessed as maximum inhibition of cell viability upto 198 uM incubated for 72 hrs by MTS assay relative to control; assay type: functional; conditions: up to 198 µM; procedure, shortened: as §1
RT112/84 [31] = assay: Cytotoxicity against human RT112/84 cells assessed as inhibition of cell viability incubated for 72 hrs by MTS assay; assay type: functional, cell-based; conditions: RT112/84, 72 h; procedure, shortened: as §2
OVCAR-3 [32] = assay: Cytotoxicity against human OVCAR-3 cells assessed as inhibition of cell viability incubated for 72 hrs by MTS assay; assay type: functional, cell-based; conditions: OVCAR-3, 72 h; procedure, shortened: as §2
HT-29 [33] = assay: Cytotoxicity against human HT-29 cells assessed as maximum inhibition of cell viability upto 198 uM incubated for 72 hrs by MTS assay relative to control; assay type: functional; conditions: up to 198 µM; procedure, shortened: as §1
MOLT-4 [34] = assay: Cytotoxicity against human MOLT-4 cells assessed as inhibition of cell viability incubated for 72 hrs by MTS assay; assay type: functional, cell-based; conditions: MOLT-4, 72 h; procedure, shortened: as §2
5637 [35] = assay: Cytotoxicity against human 5637 cells assessed as maximum inhibition of cell viability upto 198 uM incubated for 72 hrs by MTS assay relative to control; assay type: functional; conditions: up to 198 µM; procedure, shortened: as §1
CAKI-2 [36] = assay: Cytotoxicity against human CAKI-2 cells assessed as maximum inhibition of cell viability upto 198 uM incubated for 72 hrs by MTS assay relative to control; assay type: functional; conditions: up to 198 µM; procedure, shortened: as §1
KG-1 [37] = assay: Cytotoxicity against human KG-1 cells assessed as maximum inhibition of cell viability upto 198 uM incubated for 72 hrs by MTS assay relative to control; assay type: functional; conditions: up to 198 µM; procedure, shortened: as §1
KG-1 [38] = assay: Cytotoxicity against human KG-1 cells assessed as inhibition of cell viability incubated for 72 hrs by MTS assay; assay type: functional, cell-based; conditions: KG-1, 72 h; procedure, shortened: as §2
A498 [39] = assay: Cytotoxicity against human A498 cells assessed as maximum inhibition of cell viability upto 198 uM incubated for 72 hrs by MTS assay relative to control; assay type: functional; conditions: up to 198 µM; procedure, shortened: as §1
OVCAR-3 [40] = assay: Cytotoxicity against human OVCAR-3 cells assessed as maximum inhibition of cell viability upto 198 uM incubated for 72 hrs by MTS assay relative to control; assay type: functional; conditions: up to 198 µM; procedure, shortened: as §1
A2780 [41] = assay: Cytotoxicity against human A2780 cells assessed as maximum inhibition of cell viability upto 198 uM incubated for 72 hrs by MTS assay relative to control; assay type: functional; conditions: up to 198 µM; procedure, shortened: as §1
RL [42] = assay: Cytotoxicity against human RL cells assessed as inhibition of cell viability incubated for 72 hrs by MTS assay; assay type: functional, cell-based; procedure, shortened: as §2
COLO 205 [43] = assay: Cytotoxicity against human COLO 205 cells assessed as inhibition of cell viability incubated for 72 hrs by MTS assay; assay type: functional, cell-based; conditions: COLO 205, 72 h; procedure, shortened: as §2
HT-29 [44] = assay: Cytotoxicity against human HT-29 cells assessed as inhibition of cell viability incubated for 72 hrs by MTS assay; assay type: functional, cell-based; conditions: HT-29, 72 h; procedure, shortened: as §2

Work on `CC(=O)O[C@H]1C(=O)[C@@]2(C)[C@H]([C@H](OC(=O)c3ccccc3)[C@]3(O)C[C@H](OC(=O)[C@H](O)[C@@H](NC(=O)c4ccccc4)c4ccccc4)C(C)=C1C3(C)C)[C@]1(OC(C)=O)CO[C@@H]1C[C@@H]2O` [PACLITAXEL] yielded an Imax (MOLT-4 [1]) of 99%, an Imax [2] of 47% and an Imax (PANC-1 [3]) of 56%. The IC50 (PANC-1 [4]) was 3 nM, the IC50 (SK-MES-1 [5]) was 10 nM and the Imax [6] was 97%. It also gave an Imax (COLO 205 [7]) of 90%, an Imax (MIA PaCa-2 [8]) of 83% and an IC50 (HepG2 [9]) of 60 nM. It also gave an IC50 (PC-3 [10]) of 10 nM, an Imax (MCF7) of 75% and an Imax (HL-60 [11]) of 97%. It also gave an Imax (PC-3 [12]) of 62%, an IC50 [13] of 4 nM and an Imax (MDA-MB-231) of 70%. It also gave an Imax (RT112/84 [14]) of 77%, an Imax (SK-MES-1 [15]) of 77% and an Imax (HepG2 [16]) of 54%. The IC50 [17] was 20 nM, the Imax (RL [18]) was 63% and the IC50 (A498 [19]) was 20 nM. It also gave an IC50 (CAKI-2 [20]) of 10 nM, an IC50 (A2780 [21]) of 8 nM and an Imax (RPMI-8226 [22]) of 95%. The Imax (K562 [23]) was 87%, the IC50 (MIA PaCa-2 [24]) was 3 nM and the IC50 (HL-60 [25]) was 12 nM. The IC50 (BXPC-3 [26]) was 5 nM, the IC50 (RPMI-8226 [27]) was 2 nM and the Imax (NCI-H1975) was 75%. It also gave an IC50 5637 [28] of 2 nM, an IC50 (K562 [29]) of 13 nM and an Imax (BXPC-3 [30]) of 85%. For the same compound, the IC50 (RT112/84 [31]) was 10 nM, the IC50 (OVCAR-3 [32]) was 4 nM and the Imax (HT-29 [33]) was 79%. For the same compound, the IC50 (MOLT-4 [34]) was 4 nM, the Imax 5637 [35] was 95% and the Imax (CAKI-2 [36]) was 78%. For the same compound, the Imax (KG-1 [37]) was 79%, the IC50 (KG-1 [38]) was 68 nM and the Imax (A498 [39]) was 74%. It also gave an Imax (OVCAR-3 [40]) of 59%, an Imax (A2780 [41]) of 72% and an IC50 (RL [42]) of 7 nM. For the same compound, the IC50 (COLO 205 [43]) was 10 nM and the IC50 (HT-29 [44]) was 30 nM.

— ChEMBL document CHEMBL5550111, “Design, synthesis and biological evaluation of aryloxy thiophosphoramidate triesters of anticancer nucleoside analogues” (Bioorg Med Chem, 2024)
